Results on 6 molecules are retold here after ChEMBL document CHEMBL1153582, “Expedient solid-phase synthesis of both symmetric and asymmetric diol libraries targeting aspartic proteases” (Bioorg Med Chem Lett, 2009).

Experiment [1] addresses Plasmepsin II (Plasmodium falciparum, UniProt P46925). Put plainly: Inhibition of Plasmodium falciparum plasmepsin-2 in fluorescence microplate assay. The method, boiled down: (§1)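 Library products were used as crude material, without purification, for direct in situ screening in a standard fluorescence microplate assay. IC50 was taken from inhibition curves plotted against log inhibitor concentration in nM.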

In experiment [2] the target is Plasmepsin I (Plasmodium falciparum, UniProt P39898). Put plainly: Inhibition of Plasmodium falciparum plasmepsin-1 in fluorescence microplate assay. The method, boiled down: as §1
Chain of Plasmepsin I (P39898 whole entry): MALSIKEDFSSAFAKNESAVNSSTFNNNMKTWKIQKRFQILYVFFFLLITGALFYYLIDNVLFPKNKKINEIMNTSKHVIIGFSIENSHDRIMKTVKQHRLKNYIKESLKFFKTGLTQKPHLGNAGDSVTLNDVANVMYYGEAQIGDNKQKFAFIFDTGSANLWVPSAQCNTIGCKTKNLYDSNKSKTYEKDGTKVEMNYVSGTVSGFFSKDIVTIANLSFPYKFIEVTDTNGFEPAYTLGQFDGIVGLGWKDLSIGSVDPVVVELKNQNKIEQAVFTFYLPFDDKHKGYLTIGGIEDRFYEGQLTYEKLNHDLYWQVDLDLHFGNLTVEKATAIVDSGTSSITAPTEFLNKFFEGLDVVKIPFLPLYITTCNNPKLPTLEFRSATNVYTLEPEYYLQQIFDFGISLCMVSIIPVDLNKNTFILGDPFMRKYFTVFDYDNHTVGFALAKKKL
Experiment [3] addresses Protease (Human immunodeficiency virus 1, UniProt Q9YQ12). The experiment in a line: Inhibition of HIV1 protease by fluorescence microplate assay. The method in brief:
as §1

Chain of Protease (Q9YQ12 whole entry): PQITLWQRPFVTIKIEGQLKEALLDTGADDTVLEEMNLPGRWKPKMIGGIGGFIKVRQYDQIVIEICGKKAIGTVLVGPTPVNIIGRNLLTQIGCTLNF
Chain of Plasmepsin II (P46925 whole entry): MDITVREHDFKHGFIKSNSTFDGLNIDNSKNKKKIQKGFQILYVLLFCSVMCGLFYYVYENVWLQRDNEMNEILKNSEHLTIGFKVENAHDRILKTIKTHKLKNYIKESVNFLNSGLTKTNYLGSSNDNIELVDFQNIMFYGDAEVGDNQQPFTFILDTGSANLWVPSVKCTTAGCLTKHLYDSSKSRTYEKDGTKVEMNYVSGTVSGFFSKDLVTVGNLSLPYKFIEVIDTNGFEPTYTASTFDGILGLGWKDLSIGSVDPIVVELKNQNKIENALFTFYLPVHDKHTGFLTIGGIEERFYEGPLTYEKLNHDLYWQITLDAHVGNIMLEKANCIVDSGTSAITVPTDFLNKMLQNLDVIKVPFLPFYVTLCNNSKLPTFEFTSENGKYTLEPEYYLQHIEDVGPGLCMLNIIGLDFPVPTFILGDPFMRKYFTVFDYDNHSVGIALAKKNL

`O=C(N[C@@H](Cc1ccccc1)[C@@H](O)[C@H](O)[C@H](Cc1ccccc1)NC(=O)c1ccc(F)cc1Cl)c1ccc(F)cc1Cl`: the IC50 in experiment [1] is above 25 µM; in experiment [2], above 25 µM; in experiment [3], 0.395 µM. The same molecule gave a Ki in experiment [3] of 0.4 µM.

As for `O=C(N[C@@H](Cc1ccccc1)[C@@H](O)[C@H](O)[C@H](Cc1ccccc1)NC(=O)c1ccc(F)cc1Cl)c1ccc2c(c1)OCCO2`, the results for the IC50 in experiment [1], in experiment [2] and in experiment [3] were 11.8 µM, above 25 µM and above 25 µM, respectively.

For the molecule `CC(C)C[C@H](NC(=O)CC1CCCCC1)[C@@H](O)[C@H](O)[C@H](CC(C)C)NC(=O)CC1CCCCC1`, the IC50 in experiment [1] is above 25 µM; in experiment [2], 2.64 µM; in experiment [3], above 25 µM.

As to `Cc1ccc(C(=O)N[C@@H](Cc2ccccc2)[C@@H](O)[C@H](O)[C@H](Cc2ccccc2)NC(=O)C2CCOC2)cn1` (some centres undefined), the IC50 in experiment [1] was 12.7 µM; in experiment [2], above 25 µM; in experiment [3], above 25 µM.

On to `O=C(CC1CCCCC1)N[C@@H](Cc1ccccc1)[C@@H](O)[C@H](O)[C@H](Cc1ccccc1)NC(=O)CC1CCCCC1`, for which the IC50 was 3.91 µM in experiment [1], 4.39 µM in experiment [2] and above 25 µM in experiment [3].

On to `COc1ccccc1C(=O)N[C@@H](CC(C)C)[C@@H](O)[C@H](O)[C@H](CC(C)C)NC(=O)c1ccccc1OC`, for which the IC50 is above 25 µM in experiment [1], above 25 µM in experiment [2] and 1.31 µM in experiment [3].
